Test results: ChEMBL document CHEMBL4825662 (J Med Chem, 2021)
Values after ≈ are worked out from the molar mass of the structure shown.

Assays:
[1] = Cmax in CD1 mouse at 5 mg/kg, po measured after 0.03 to 24 hrs by UHPLC-TOF method; type: ADME, organism-based; design: route oral, time upper 24 hrs, time lower 0.03 hrs, dose 5 mg/kg; details: in vivo
[2] = Tmax in CD1 mouse at 5 mg/kg, po measured after 0.083 to 24 hrs by UHPLC-TOF method; type: ADME, organism-based; details: in vivo, time 0.083-24 hrs
In short: (§1)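 Male CD-1 mice, acclimatized and individually housed, dosed IV and PO as amorphous-solid suspension. Terminal cardiac-puncture blood into heparinized tubes on wet ice, centrifuged at 4 °C within 15 min; plasma snap-frozen at −20 °C. IV arm sampled 2 min–24 h, oral arm 5 min–24 h. Plasma analysed by UHPLC-quadrupole-TOF MS.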

[3] = Cytotoxicity against human HepG2 cells by MTT assay; type: cell-based
In short: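 Viability was assessed by MTT after culture with compound at 0.01 nM to 100 μM, run in parallel with plaque reduction assays. Values are the average of at least two testing occasions.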

[4] = Clearance in Sprague-Dawley rat at 1 mg/kg, iv administered […] measured after 0.02 to 24 hrs by tandem liquid chromatography/mass spectrometry; type: ADME, organism-based; details: in vivo, time 0.02-24 hrs
[5] = Intrinsic clearance in Beagle dog liver microsomes preincubated followed by NADPH addition and measured up to 45 mins by LC-MS/MS analysis; type: ADME, Canis lupus familiaris, Microsome
[6] = Intrinsic clearance in human liver microsomes preincubated followed by NADPH addition and measured up to 45 mins by LC-MS/MS analysis; type: ADME, Microsome
[7] = Thermodynamic solubility in PBS at 1 to 100 uM at pH 7.4 by HPLC-UV method; type: physicochemical; details: dose 1-100 µM, read-out: Therm_solubility
[8] = Half life in CD1 mouse at 1 mg/kg, iv measured after 0.03 to 24 hrs by UHPLC-TOF method; type: ADME, organism-based; details: in vivo, time 0.03-24 hrs
[9] = Oral bioavailability in Sprague-Dawley rat at 10 mg/kg administered via gavage measured after 0.02 to 24 hrs by tandem liquid chromatography/mass spectrometry; type: ADME, organism-based; details: in vivo, time 0.02-24 hrs
In short: (§2)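 Male Sprague–Dawley rats (200–250 g), 3 per route. IV bolus at 1 mg/kg, 1 mg/mL in 40:60 dimethylacetamide/saline; oral gavage at 5 or 10 mg/kg, 5 mg/mL in 1% methyl cellulose, 0.1% Tween 80 in water. Serial blood at 0.02–24 h (ten points) into heparin, spun at 4 °C, plasma frozen; acetonitrile protein precipitation, ESI LC-MS/MS with matrix curve and internal standards.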

[10] = Half life in Sprague-Dawley rat at 10 mg/kg, po measured after 0.25 to 24 hrs by UHPLC-TOF method; type: ADME, organism-based; details: in vivo, time 0.25-24 hrs
[11] = Volume of distribution at steady state in Sprague-Dawley rat at 1 mg/kg, iv administered […] measured after 0.02 to 24 hrs by tandem liquid chromatography/mass spectrometry; type: ADME, organism-based; details: in vivo, time 0.02-24 hrs, read-out: Vdss; in short: as §2
[12] = Efflux ratio of apparent permeability in MDCK-MDR1 cells at 10 uM measured at 60 mins by LC-MS/MS analysis; type: ADME, cell-based, Canis lupus familiaris; details: dog, MDCK-MDR1
[13] = Volume of distribution at steady state in CD1 mouse at 1 mg/kg, iv measured after 0.083 to 24 hrs by UHPLC-TOF method; type: ADME, organism-based; details: in vivo, time 0.083-24 hrs, read-out: Vdss; in short: as §1
[14] = Cmax in Sprague-Dawley rat at 10 mg/kg, po measured after 0.02 to 24 hrs by UHPLC-TOF method; type: ADME, organism-based; design: route oral, dose 10 mg/kg, time 0.02-24 hrs; details: in vivo
[15] = Oral bioavailability in CD1 mouse at 5 mg/kg measured after 0.03 to 24 hrs by UHPLC-TOF method; type: ADME, organism-based; details: in vivo, time 0.03-24 hrs; in short: as §1
Human orthopneumovirus = test: Antiviral activity against Respiratory syncytial virus A2 infected in human Huh7 cells by Plaque reduction assay; type: functional, organism-based; details: A2, Huh-7
In short: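 Huh-7 cells were infected with RSV strain A2 in the presence of compound. Values are the average of at least two testing occasions.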

[16] = Tmax in Sprague-Dawley rat at 10 mg/kg, po measured after 0.02 to 24 hrs by UHPLC-TOF method; type: ADME, organism-based; details: Sprague-Dawley, in vivo, time 0.02-24 hrs, read-out: Tmax
[17] = Cmax in Sprague-Dawley rat at 5 mg/kg, po administered via gavage measured after 0.02 to 24 hrs by tandem liquid chromatography/mass spectrometry; type: ADME, organism-based; design: route oral, dose 5 mg/kg, time upper 24 hrs, time lower 0.02 hrs; details: in vivo
In short: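 Male Sprague–Dawley rats weighing 200–250 g, 3 per route, were used. The i.v. bolus was 1 mg/kg at 1 mg/mL in 40:60 dimethylacetamide/saline. Oral gavage doses were 5 or 10 mg/kg at 5 mg/mL in 1% methyl cellulose with 0.1% Tween 80. Heparinized blood was taken at 0.02–24 h (ten time points). Plasma was analyzed by LC-MS/MS after acetonitrile precipitation.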

[18] = Clearance in CD1 mouse at 1 mg/kg, iv measured after 0.083 to 24 hrs by UHPLC-TOF method; type: ADME, organism-based; details: in vivo, time 0.083-24 hrs
[19] = Intrinsic clearance in Sprague-Dawley rat liver microsomes preincubated followed by NADPH addition and measured up to 45 mins by LC-MS/MS analysis; type: ADME, Microsome
[20] = Apparent permeability across apical to basolateral side in MDCK-MDR1 cells at 10 uM measured at 60 mins by LC-MS/MS analysis; type: ADME, cell-based, Canis lupus familiaris; details: dog, MDCK-MDR1
[21] = Apparent permeability across basolateral side to apical side in MDCK-MDR1 cells at 10 uM measured at 60 mins by LC-MS/MS analysis; type: ADME, cell-based, Canis lupus familiaris; details: dog
[22] = Intrinsic clearance in rat hepatocytes at 3 uM assessed per million cells measured up to 60 mins by LC-MS/MS analysis; type: ADME, cell-based, Hepatocyte; details: read-out: CLH
[23] = Tmax in Beagle dog at 3 mg/kg, […] by UHPLC-TOF method; type: ADME, organism-based, Canis lupus familiaris; details: in vivo, po
[24] = Half life in human liver microsomes preincubated followed by NADPH addition and measured up to 45 mins by LC-MS/MS analysis; type: ADME, Microsome
[25] = Tmax in CD1 mouse at 10 mg/kg, po measured after 0.083 to 24 hrs by UHPLC-TOF method; type: ADME, organism-based; details: in vivo, time 0.083-24 hrs; in short: as §1
[26] = Protein binding in dog plasma assessed as unbound fraction at 5 uM by LC-MS/MS analysis based equilibrium dialysis method; type: ADME, cell-free, Canis lupus familiaris
[27] = Protein binding in rat plasma assessed as unbound fraction at 5 uM by LC-MS/MS analysis based equilibrium dialysis method; type: ADME, cell-free
[28] = Half life in human hepatocytes at 3 uM measured up to 60 mins by LC-MS/MS analysis; type: ADME, cell-based, Hepatocyte
[29] = Half life in Beagle dog at 3 mg/kg, po measured after 0.03 to 24 hrs by UHPLC-TOF method; type: ADME, organism-based, Canis lupus familiaris; details: in vivo, time 0.03-24 hrs
[30] = Half life in rat hepatocytes at 3 uM measured up to 60 mins by LC-MS/MS analysis; type: ADME, cell-based, Hepatocyte
[31] = Clearance in Beagle dog at 0.3 mg/kg, iv measured after 0.03 to 24 hrs by UHPLC-TOF method; type: ADME, organism-based, Canis lupus familiaris; details: in vivo, time 0.03-24 hrs
[32] = Half life in CD1 mouse at 10 mg/kg, po measured after 0.083 to 24 hrs by UHPLC-TOF method; type: ADME, organism-based; details: in vivo, time 0.083-24 hrs
[33] = Half life in Beagle dog at 0.3 mg/kg, iv measured after 0.03 to 24 hrs by UHPLC-TOF method; type: ADME, organism-based, Canis lupus familiaris; details: in vivo, time 0.03-24 hrs
In short: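 Dogs dosed IV as a suspension of amorphous solid. Serial blood at 2, 5, 15 min and 1, 2, 4, 8, 12, 24 h into heparinized tubes, centrifuged at 4 °C for 10 min at 3000g. Plasma snap-frozen and stored at −20 °C, then analysed by UHPLC-TOF.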

[34] = Cmax in Beagle dog at 3 mg/kg, po measured after 0.03 to 24 hrs by UHPLC-TOF method; type: ADME, organism-based, Canis lupus familiaris; design: route oral, dose 3 mg/kg, time 0.03-24 hrs; details: in vivo
[35] = Intrinsic clearance in human hepatocytes at 3 uM assessed per million cells measured up to 60 mins by LC-MS/MS analysis; type: ADME, cell-based, Hepatocyte; details: read-out: CLH
[36] = Protein binding in human plasma assessed as unbound fraction at 5 uM by LC-MS/MS analysis based equilibrium dialysis method; type: ADME, cell-free
[37] = Half life in Beagle dog liver microsomes preincubated followed by NADPH addition and measured up to 45 mins by LC-MS/MS analysis
[38] = Cmax in CD1 mouse at 10 mg/kg, po measured after 0.083 to 24 hrs by UHPLC-TOF method; type: ADME, organism-based; design: route oral, time 0.083-24 hrs, dose 10 mg/kg; details: in vivo
[39] = Intrinsic clearance in Beagle dog hepatocytes at 3 uM assessed per million cells measured up to 60 mins by LC-MS/MS analysis; type: ADME, cell-based, Canis lupus familiaris, Hepatocyte; details: read-out: CLH
[40] = Half life in Beagle dog hepatocytes at 3 uM assessed per million cells measured up to 60 mins by LC-MS/MS analysis; type: ADME, cell-based, Canis lupus familiaris, Hepatocyte
[41] = Oral bioavailability in CD1 mouse at 10 mg/kg measured after 0.03 to 24 hrs by UHPLC-TOF method; type: ADME, organism-based; details: in vivo, time 0.03-24 hrs; in short: as §1
[42] = Oral bioavailability in Beagle dog at 3 mg/kg measured after 0.03 to 24 hrs by UHPLC-TOF method; type: ADME, organism-based, Canis lupus familiaris; details: in vivo, 3 mg/kg, time 0.03-24 hrs
In short: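 Dogs examined by a veterinary surgeon before each session, fed 2 h post-dose, water ad libitum, dosed as amorphous-solid suspension. Serial blood into heparinized tubes, centrifuged at 4 °C for 10 min at 3000g; plasma snap-frozen at −20 °C. IV sampling 2 min–24 h, oral 15 min–24 h. Plasma analysed by UHPLC-quadrupole-TOF MS.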

What does the source list for NCc1ccc2c(c1)nc(CN1C(=O)C3(CC3)c3cccc(F)c31)n2CCCC(F)(F)F?
Cmax [1]: 110 ng/mL; Tmax [2]: 2 h; CC50 [3]: > 25000 nM; clearance [4]: 209 mL/min/kg; intrinsic clearance [5]: 2 µL/min; intrinsic clearance (CLint) [6]: 2.9 µL/min; solubility thermodynamic [7]: 1180 µM (≈ 526 µg/mL); half-life [8]: 2.4 h; bioavailability [9]: 13.8%; half-life [10]: 0.8 h; Vd [11]: 11 L/kg; efflux ratio at 1 h, 10 µM [12]: 7.5; Vd [13]: 11.3 L/kg; Cmax [14]: 44.3 ng/mL; bioavailability [15]: 12.9%; EC50 (Human orthopneumovirus): 2.3 nM; Tmax [16]: 2.1 h; Cmax [17]: 44.3 ng/mL; clearance [18]: 76 mL/min/kg; Microsomal intrinsic clearance [19]: 0.7 µL/min; Papp A→B at 1 h, 10 µM [20]: 0.4 ×10⁻⁶ cm/s; Papp B→A at 1 h, 10 µM [21]: 2.7 ×10⁻⁶ cm/s

What does the source list for NCc1ccc2c(c1)nc(CN1C(=O)C3(CC3)c3ccc(F)cc31)n2C1CCOCC1?
hepatocyte CLint at 3 µM [22]: 21.2 µL/min/1e6 cells; Tmax [23]: 0.5 h; half-life [24]: 0.348 h; Tmax [25]: 1.7 h; fraction unbound at 5 µM [26]: 0.497; fraction unbound at 5 µM [27]: 0.399; half-life at 3 µM [28]: 3.28 h; half-life [29]: 3.1 h; CC50 [3]: > 25000 nM; intrinsic clearance [5]: 0.4 µL/min; half-life at 3 µM [30]: 1.02 h; intrinsic clearance (CLint) [6]: 66.4 µL/min; solubility thermodynamic [7]: 1270 µM (≈ 534 µg/mL); clearance [31]: 19.2 mL/min/kg; half-life [8]: 1.7 h; half-life [32]: 1.4 h; half-life [33]: 5.2 h; Cmax [34]: 505 ng/mL; hepatocyte CLint at 3 µM [35]: 7.1 µL/min/1e6 cells; fraction unbound at 5 µM [36]: 0.548; half-life [37]: 55.8 h; Cmax [38]: 450 ng/mL; efflux ratio at 1 h, 10 µM [12]: 94; Vd [13]: 5.5 L/kg; EC50 (Human orthopneumovirus): 2.4 nM; hepatocyte CLint at 3 µM [39]: 0.8 µL/min/1e6 cells; clearance [18]: 58 mL/min/kg; half-life at 3 µM [40]: > 16.7 h; Microsomal intrinsic clearance [19]: 5.2 µL/min; bioavailability [41]: 39.4%; Papp A→B at 1 h, 10 µM [20]: 0.4 ×10⁻⁶ cm/s; F [42]: 163%; Papp B→A at 1 h, 10 µM [21]: 40.6 ×10⁻⁶ cm/s
